# Measured values pooled from the literature.
# JAK2: Tyrosine-protein kinase JAK2 (JAK2, Homo sapiens, UniProt O60674)
# JAK2 JH1: Tyrosine-protein kinase JAK2, JH1 (JAK2, Homo sapiens, UniProt O60674)
Structure (SMILES),target,observed,mode,method,concentration,endpoint,result
Cc1nn(CC(F)(F)F)cc1Nc1nccc(NCCc2cnc[nH]2)n1,JAK2,enzyme activity,inhibitor,radiometric,1 µM,remaining activity,89%
CN(c1nccc(-c2cnn3ncccc23)n1)C1CC1,JAK2 JH1,cell-free assay,,,1 µM,remaining signal,100%
CCS(=O)(=O)c1cc2cc(C[C@](O)(CC(C)(C)c3ccc(F)cc3C(N)=O)C(F)(F)F)[nH]c2cn1,JAK2 JH1,cell-free assay,,competition with immobilised ligand,1 µM,remaining binding,53%
CCCS(=O)(=O)Nc1ccc(F)c(C(=O)c2c[nH]c3ncc(-c4ccc(Cl)cc4)cc23)c1F,JAK2 JH1,enzyme activity,inhibitor,,1 µM,inhibition,< 10%
O=C(NCCCNc1nc(Nc2cccc(NC(=O)N3CCCC3)c2)ncc1Br)C1CCC1,JAK2,enzyme activity,inhibitor,radiometric,1 µM,remaining activity,10%
CO[C@@H](C)c1c(Nc2ccc([C@@H](N(C)C(=O)C3CCS(=O)(=O)CC3)C(F)(F)F)cc2)cnc2cc(Cl)nn12,JAK2 JH1,cell-free assay,,competition with immobilised ligand,1 µM,remaining binding,98%
O=C1NC(=O)c2cc(Nc3ccc(F)cc3)c(Nc3ccc(F)cc3)cc21,JAK2,cell-free assay,,,0.5 µM,remaining signal,94.6%
COc1cc(Nc2cnc(C#N)c(O[C@H](C)CN(C)C)n2)ncc1-c1cnn(C)c1,JAK2,enzyme activity,inhibitor,radiometric,1 µM,remaining activity,71%
Nc1ncnc2occ(-c3ccc(NC(=O)Nc4cc(C(F)(F)F)ccc4F)cc3)c12,JAK2 JH1,cell-free assay,inhibitor,,20 µM,remaining signal,2%
CC/C(=N\NC(=O)NCc1cccc(O)c1)c1ccc(O)c(C)c1O,JAK2,enzyme activity,inhibitor,,0.1 µM,inhibition,1%
CC(C)(C)c1nc2c3cc[nH]c(=O)c3c3cc(F)ccc3c2[nH]1,JAK2,cell-free assay,,,0.5 µM,remaining signal,1.37%
COc1cc2ncnc(Nc3ccc(Oc4ccccc4)cc3C)c2cc1OC,JAK2,enzyme activity,inhibitor,,1 µM,inhibition,-6%
CN(C(=O)c1ccccc1)c1cc(N(C)c2ccc3c(c2)CCc2ccc(C(=O)NCCN4CCOCC4)cc2C3=O)ccc1F,JAK2 JH1,cell-free assay,,competition with immobilised ligand,1 µM,remaining binding,100%
Cc1sc(C(=O)NC2COC2)cc1-n1cc(NC(=O)Nc2c(F)cccc2Cl)cn1,JAK2,enzyme activity,inhibitor,,10 µM,remaining activity,95%
Cc1c[nH]c2nccc(Oc3c(F)cc(Nc4cc(Cl)nc(N)n4)cc3F)c12,JAK2 JH1,cell-free assay,,competition with immobilised ligand,0.1 µM,remaining binding,75%
Cc1nn(CC(F)(F)F)cc1Nc1nccc(NCCCNC(=O)C2CCC2)n1,JAK2,enzyme activity,inhibitor,radiometric,1 µM,remaining activity,114%
FC(F)c1nc2ccccc2n1-c1nc(N2CCOCC2)nc(N2CCOCC2)n1,JAK2,enzyme activity,inhibitor,,10 µM,remaining activity,79%
Cc1ccc(C(=O)NCc2ccsc2)cc1C#Cc1cn(C(C)C)c2ncnc(N)c12,JAK2,enzyme activity,inhibitor,,1 µM,activity vs control,100%
CC(C)c1ccc(NC(=O)c2cccs2)c(-c2nc3ccccc3[nH]c2=O)c1,JAK2,enzyme activity,inhibitor,,1 µM,activity vs control,123%
Cc1nc(N2CC[C@@H](O)C2)ncc1-c1cc(C(F)(F)F)cc2[nH]ncc12,JAK2 JH1,binding,,competition with immobilised ligand,1 µM,remaining binding,61%
O=C(CSc1nc2nccnc2c(=O)n1CCc1ccccc1)Nc1nccs1,JAK2 JH1,enzyme activity,inhibitor,,10 µM,inhibition,2%
CC(=O)Nc1c(C(C)=O)c(=O)n(C)c2nc(-c3ccc(Cl)cc3Cl)c(-c3ccc(Cl)cc3)cc12,JAK2 JH1,cell-free assay,,competition with immobilised ligand,1 µM,remaining binding,100%
C[C@H]1CCN(c2nccc(-c3cnn4ncccc34)n2)C1,JAK2 JH1,cell-free assay,,,1 µM,remaining signal,70%
Cc1ccc(Nc2nccc(N(C)c3ccc4c(C)n(C)nc4c3)n2)cc1S(N)(=O)=O,JAK2,enzyme activity,inhibitor,,0.3 µM,inhibition,12%
O=C(NCCCNc1nc(Nc2cccc(NC(=O)N3CCCC3)c2)ncc1I)c1cccs1,JAK2,enzyme activity,inhibitor,radiometric,1 µM,remaining activity,6%
CS(=O)(=O)c1cc(C2(NC(=O)c3cncc4c3cnn4-c3ccc(F)cc3)CC2)ccn1,JAK2 JH1,cell-free assay,,competition with immobilised ligand,1 µM,remaining binding,100%
O=C1Nc2ccc(Cl)cc2C1=Cc1cc(Cl)c(O)c(Cl)c1,JAK2,cell-free assay,,,0.5 µM,remaining signal,91.1%
c1cc(CN2CCOCC2)cc(Nc2ncc(C3CC3)c(NCCc3c[nH]cn3)n2)c1,JAK2,enzyme activity,inhibitor,radiometric,1 µM,remaining activity,82%
Nc1nc(Nc2ccc(S(N)(=O)=O)cc2)nn1C(=O)c1c(F)cccc1F,JAK2,cell-free assay,,,0.5 µM,remaining signal,19.2%
C[C@H](NC(=O)c1cnc2n1[C@](C)(Cc1ccc(C#N)cc1)C(=O)N2c1cc(Cl)c(F)c(Cl)c1)C(=O)NC1(c2ccccn2)CC1,JAK2 JH1,cell-free assay,,competition with immobilised ligand,1 µM,remaining binding,100%
Cc1nn(CC(F)(F)F)cc1Nc1ncc(C2CC2)c(NCCc2c[nH]cn2)n1,JAK2,enzyme activity,inhibitor,radiometric,1 µM,remaining activity,123%
Cc1cc(NC(=O)c2cccc3cc(-c4cccc5[nH]nc(N)c45)ccc23)ccc1F,JAK2,enzyme activity,inhibitor,,0.1 µM,activity vs control,78%
FC(F)(F)Oc1cccc(-c2cnc3ccc(-c4ccncc4)nn23)c1,JAK2,enzyme activity,inhibitor,radiometric,1 µM,activity vs control,74%
COc1cc2ncnc(Nc3ccc(Oc4ccccc4)c(C)c3C)c2cc1OC,"Tyrosine-protein kinase JAK2, JH1 (JAK2, Homo sapiens, UniProt O60674, V617F)",enzyme activity,inhibitor,,1 µM,inhibition,-4%
